Common to all, as to format: functional
The test system of one assay is LOX IMVI. Nature of the assay: Cytotoxicity against human LOXIMVI cells assessed as cell growth at 10 uM after 48 hrs by SRB assay relative to control. The following applies: read-out: Activity. The procedure, abridged: (§1)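 This was the NCI primary screen, with compound added once at 10⁻⁵ M and cultures incubated for 48 h. The endpoint was sulforhodamine B protein staining. Results are expressed as percent growth of treated cells relative to untreated control cells.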

Another assay relates to RPMI-8226. The experiment in a line: Cytotoxicity against human RPMI8226 cells assessed as cell growth at 10 uM after 48 hrs by SRB assay relative to control. Conditions: RPMI-8226, 48 h, read-out: Activity. The procedure, abridged:
as §1

A further assay has as its system K562. The experiment in a line: Cytotoxicity against human K562 cells assessed as cell growth at 10 uM after 48 hrs by SRB assay relative to control. Conditions: K562, 48 h, read-out: Activity. The procedure, abridged: as §1
For another assay, the system named is SR. The experiment in a line: Cytotoxicity against human SR cells assessed as cell growth at 10 uM after 48 hrs by SRB assay relative to control. Conditions: read-out: Activity. The method, boiled down: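 Single-dose NCI screen: compound at 10⁻⁵ M added to tumor cell cultures and incubated for 48 h. The SRB protein-binding dye end point was read spectrophotometrically. Results are percent growth of treated cells relative to untreated controls.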

In ChEMBL document CHEMBL2412956, “Synthesis and biological activity evaluation of 5-pyrazoline substituted 4-thiazolidinones” (Eur J Med Chem, 2013) one finds growth data, which are given here for 1 compound.

`COc1ccc(C2CC(c3ccccc3)=NN2C(=O)/C=C2\SC(=O)NC2=O)cc1` (centres undefined): the growth at 10 µM was found to be 55.7% in the assay on LOX IMVI, 58.9% in the assay with RPMI-8226, 58.2% in the assay on K562 and 39.1% in the assay with SR.
